pIC50: −log10 of the molar value.
Assays:
[1] = Drug accumulation in lysosomes of human UM-UC-3 cells at 500 nM formulated with 1% tween 80 solution after 24 hrs by lysosphere green based fluorimetry; format: ADME, subcellular, Lysosome; details: umuc3, 24 h, 0.5 µM
[2] = Drug accumulation in human UM-UC-3 cells at 500 nM formulated with 1% tween 80 solution after 24 hrs by CARY-fluorimetry; format: ADME, cell-based; details: umuc3, 24 h, 0.5 µM
[3] = Drug uptake in human UM-UC-3 cells assessed as increase in gray value intensity at 500 nM after 48 hrs in presence of gleevec by Hoechst 33342 staining based fluorescence microscopy; format: ADME, cell-based; details: umuc3, 24 h, 0.5 µM, in the assay text read “after 24 hrs” for “after 48 hrs”
In short: (§1)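 Cells plated at 100k per well, grown to 80% confluency, refreshed, then incubated 24 h with PS at 500 nM with or without Gleevec 5 µM. Washed twice with PBS, Hoechst 33342 added, imaged by fluorescence microscopy; grey value normalized to cell number, triplicate groups and images.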

[4] = Drug accumulation in mitochondria of human T24 cells at 500 nM formulated with 2% pluronic F-127 solution after 24 hrs by mitotracker red based fluorimetry; format: ADME; details: t-24, 24 h, 0.5 µM
[5] = system: UMUC3; test: Anti-tumor activity against human UM-UC-3 cells xenografted in SCID mouse assessed as tumor cure at 0.47 umol/kg, iv in presence of 135 J/cm2 light irradiation at 24 hrs post injection and measured at day 60; format: functional
In short: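 UMUC-3 cells implanted in right flank of SCID mice; at 4–5 mm tumors, PS given i.v. at 0.47 µmol/kg. Tumors exposed to 665 nm light, 135 J/cm2 at 75 mW/cm2, 24 h post-injection. Tumor regrowth monitored daily; mice euthanized at >400 mm3; tumor-free status scored at day 60.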

[6] = Drug uptake in human T24 cells assessed as increase in gray value intensity at 1 uM pretreated for 24 hrs followed by compound washout and measured after 4 hrs by Hoechst 33342 staining based fluorescence microscopy; format: ADME, cell-based; details: t-24, 4 h
In short: (§2)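 Cells pre-incubated 24 h with free erlotinib before PS addition. Legend describes PS at 1 uM or erlotinib at 3 uM for 4 h, then three warm PBS washes. Imaged by fluorescence microscopy; grey value per field normalized to cell count, triplicate wells, each imaged in triplicate.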

[7] = Stability at -4 degC for 2 months; format: physicochemical; details: 1461 h
In short: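 Photosensitizer formulations in Tween80 or Pluronic F-127 were stored at -4 °C, alongside a -20 °C set, for two months. Stability was judged by visible precipitation and change in pH.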

[8] = system: T-24; test: Induction of apoptosis in human T24 cells assessed as increase in apoptotic cells at 1 uM in absence of light by Annexin V/propidium iodide-staining based flow cytometry; format: cell-based; details: t-24, 1 µM
[9] = Drug uptake in human T24 cells xenografted in SCID mouse at 0.47 umol/kg formulated with 2% pluronic F-127 solution and measured at 24 hrs post injection by IVIS analysis; format: ADME, cell-based, T-24; details: in vivo
In short: (§3)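 SCID mice (3/group) bearing UMUC3 or T24 tumors of 4–5 mm injected with PS at 0.47 µmol/kg in Tween80 or Pluronic F-127. Tumor, liver and skin fluorescence followed by IVIS optical imaging (ex 675 nm, em 720) at several time points including 24 h.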

[10] = system: UMUC3; test: Induction of apoptosis in human UM-UC-3 cells assessed as increase in apoptotic cells at 1 uM in absence of light by Annexin V/propidium iodide-staining based flow cytometry; format: cell-based; details: umuc3, 1 µM
[11] = Drug uptake in human T24 cells xenografted in SCID mouse at 0.47 umol/kg formulated with 1% tween 80 solution and measured at 24 hrs post injection by IVIS analysis; format: ADME, cell-based, T-24; details: in vivo; in short: as §3
[12] = Drug accumulation in mitochondria of human UM-UC-3 cells at 500 nM formulated with 1% tween 80 solution after 24 hrs by mitotracker red based fluorimetry; format: ADME; details: umuc3, 24 h, 0.5 µM
[13] = Drug accumulation in mitochondria of human T24 cells at 500 nM formulated with 1% tween 80 solution after 24 hrs by mitotracker red based fluorimetry; format: ADME; details: t-24, 24 h, 0.5 µM
[14] = system: UMUC3; test: Photo-activated cytotoxicity against human UM-UC-3 cells assessed as reduction in cell viability preincubated for 24 hrs followed by 1 J/cm2 light irradiation and measured after 48 hrs formulated with 2% pluronic F-127 solution by MTT assay; format: functional, cell-based; details: UMUC3, light or radiation study
In short: (§4)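 Cells plated at 10k per well, allowed 24 h to adhere, then PS added in two-fold dilutions from 1 µM top for 24 h. Irradiated at 665 nm, 1.0 J/cm2 at 3.2 mW/cm2. Viability by MTT 48 h after PDT: about 2 h incubation, formazan dissolved in DMSO, absorbance at 570 nm.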

[15] = Drug uptake in human UM-UC-3 cells xenografted in SCID mouse at 0.47 umol/kg formulated with 1% tween 80 solution and measured at 24 hrs post injection by IVIS analysis; format: ADME, cell-based, UMUC3; details: in vivo; in short: as §3
[16] = Drug accumulation in lysosomes of human UM-UC-3 cells at 500 nM formulated with 2% pluronic F-127 solution after 24 hrs by lysosphere green based fluorimetry; format: ADME, subcellular, Lysosome; details: umuc3, 24 h, 0.5 µM
[17] = system: UMUC3; test: Induction of oxidative stress in human UM-UC-3 cells assessed as increase in ROS production at 1 uM in presence of 1 J/cm2 light irradiation and measured at 20 min post light exposure by DCFDA-fluorescence based assay relative to control; format: functional
In short: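 UMUC3 cells at 10k per well; after 24 h, PS added at 1 µM for 24 h (Tween80 formulation). DCFDA 1 µM for 20 min, fluorescence read (ex 492, em 517). Then 665 nm light, 1 J total at 3.2 mW/cm2, and read again. No-DCFDA background subtracted; 0.05% H2O2 control wells.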

[18] = system: T-24; test: Photo-activated cytotoxicity against human T24 cells assessed as reduction in cell viability preincubated for 24 hrs followed by 1 J/cm2 light irradiation and measured after 48 hrs formulated with 2% pluronic F-127 solution by MTT assay; format: functional, cell-based; details: T-24, light or radiation study; in short: as §4
[19] = Drug uptake in human UM-UC-3 cells assessed as increase in gray value intensity at 1 uM pretreated for 24 hrs followed by compound washout and measured after 4 hrs by Hoechst 33342 staining based fluorescence microscopy; format: ADME, cell-based; details: umuc3, 4 h; in short: as §2
[20] = Drug accumulation in lysosomes of human T24 cells at 500 nM formulated with 2% pluronic F-127 solution after 24 hrs by lysosphere green based fluorimetry; format: ADME, subcellular, Lysosome; details: t-24, 24 h, 0.5 µM
[21] = Drug uptake in human UM-UC-3 cells assessed as increase in gray value intensity at 500 nM after 48 hrs in absence of gleevec by Hoechst 33342 staining based fluorescence microscopy; format: ADME, cell-based; details: umuc3, 24 h, 0.5 µM, in the assay text read “24 hrs” for “48 hrs”; in short: as §1
[22] = system: UMUC3; test: Photo-activated cytotoxicity against human UM-UC-3 cells assessed as reduction in cell viability preincubated for 24 hrs followed by 1 J/cm2 light irradiation and measured after 48 hrs formulated with 1% tween 80 solution by MTT assay; format: functional, cell-based; details: UMUC3, light or radiation study; in short: as §4
[23] = Drug accumulation in lysosomes of human T24 cells at 500 nM formulated with 1% tween 80 solution after 24 hrs by lysosphere green based fluorimetry; format: ADME, subcellular, Lysosome; details: t-24, 24 h, 0.5 µM
[24] = Drug uptake in human UM-UC-3 cells xenografted in SCID mouse at 0.47 umol/kg formulated with 2% pluronic F-127 solution and measured at 24 hrs post injection by IVIS analysis; format: ADME, cell-based, UMUC3; details: in vivo; in short: as §3
[25] = system: T-24; test: Photo-activated cytotoxicity against human T24 cells assessed as reduction in cell viability preincubated for 24 hrs followed by 1 J/cm2 light irradiation and measured after 48 hrs formulated with 1% tween 80 solution by MTT assay; format: functional, cell-based; details: T-24, light or radiation study; in short: as §4
[26] = Drug accumulation in mitochondria of human UM-UC-3 cells at 500 nM formulated with 2% pluronic F-127 solution after 24 hrs by mitotracker red based fluorimetry; format: ADME; details: umuc3, 24 h, 0.5 µM
[27] = Drug accumulation in human UM-UC-3 cells at 500 nM formulated with 2% pluronic F-127 solution after 24 hrs by CARY-fluorimetry; format: ADME, cell-based; details: umuc3, 24 h, 0.5 µM
[28] = Stability at -20 degC for 2 months; format: physicochemical; details: 1461 h
In short: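 Formulated PS stored at -4 °C or -20 °C for two months; checked for precipitation and pH change.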

[29] = Drug uptake in human UM-UC-3 cells xenografted in SCID mouse at 50 uCi, iv measured at 110 min post injection by PET imaging analysis; details: in vivo

**Q.** For `CCC1=C(C)c2cc3[nH]c(cc4nc(c5c6[nH]c(cc1n2)c(C)c6C(=O)C5)[C@@H](CCC(=O)NCc1cccc(C#Cc2cccc(Nc5ncnc6cc(OCCOC)c(OCCOC)cc56)c2)c1)[C@@H]4C)c(C)c3C(C)OCc1cccc([127I])c1` (some centres undefined), which Drug uptake [1] is on record?
**A.** Its Drug uptake is “Active”.

**Q.** What about the Drug uptake [2] of the same compound?
**A.** The Drug uptake was “Active”.

**Q.** And the Drug uptake [3]?
**A.** The Drug uptake was “Not Active”.

**Q.** What about the Drug uptake [4] of the same compound?
**A.** The Drug uptake was “Active”.

**Q.** What about the Activity [5] of the same compound?
**A.** The Activity was 55%.

**Q.** And the Drug uptake [6]?
**A.** Its Drug uptake is “Active”.

**Q.** And the Stability [7]?
**A.** The Stability was “Stable”.

**Q.** What about the Activity [8] of the same compound?
**A.** Its Activity is “Non-Toxic”.

**Q.** And the Drug uptake [9]?
**A.** Its Drug uptake is “Active”.

**Q.** What about the Activity [10] of the same compound?
**A.** The Activity was “Non-Toxic”.

**Q.** And the Drug uptake [11]?
**A.** The Drug uptake was “Active”.

**Q.** What about the Drug uptake [12] of the same compound?
**A.** The Drug uptake was “Active”.

**Q.** What about the Drug uptake [13] of the same compound?
**A.** Its Drug uptake is “Active”.

**Q.** And the pIC50 [14]?
**A.** The pIC50 was 7.23.

**Q.** And the Drug uptake [15]?
**A.** Its Drug uptake is “Active”.

**Q.** And the Drug uptake [16]?
**A.** Its Drug uptake is “Active”.

**Q.** And the “fold change (FC)” value [17]?
**A.** Its value is 4.5.

**Q.** And the pIC50 [18]?
**A.** Its pIC50 is 6.50.

**Q.** And the Drug uptake [19]?
**A.** The Drug uptake was “Not Active”.

**Q.** What about the Drug uptake [20] of the same compound?
**A.** Its Drug uptake is “Active”.

**Q.** What about the Drug uptake [21] of the same compound?
**A.** The Drug uptake was “Not Active”.

**Q.** What about the pIC50 [22] of the same compound?
**A.** Its pIC50 is 7.44.

**Q.** What about the Drug uptake [23] of the same compound?
**A.** Its Drug uptake is “Active”.

**Q.** And the Drug uptake [24]?
**A.** Its Drug uptake is “Active”.

**Q.** And the pIC50 [25]?
**A.** The pIC50 was 6.86.

**Q.** And the Drug uptake [26]?
**A.** Its Drug uptake is “Active”.

**Q.** And the Drug uptake [27]?
**A.** The Drug uptake was “Active”.

**Q.** What about the Stability [28] of the same compound?
**A.** Its Stability is “Stable”.

**Q.** For `OC[C@H]1OC(O)[C@H]([18F])[C@@H](O)[C@@H]1O` (some centres undefined) [FLUDEOXYGLUCOSE F 18], which Drug uptake [29] is on record?
**A.** The Drug uptake was “Not Active”.
